From ChEMBL document CHEMBL3763071, “Selective Human Estrogen Receptor Partial Agonists (ShERPAs) for Tamoxifen-Resistant Breast Cancer” (J Med Chem, 2016)
Activity calls are given as the source filed them. The rule behind the calls is not given here.

Legend:
[1] = (§1) Antiproliferative activity against tamoxifen resistant human MCF7:5C cells assessed as inhibition of cell growth at 10 nM after 9 days by MTS assay; assay type: functional; details: 216 h
Summary of the method: (§2)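 Tamoxifen-resistant MCF-7:5C cells (long-term estrogen-deprived MCF-7:ws8, phenol red-free RPMI with charcoal-dextran FBS) seeded 5000/well overnight, treated at 1, 10 or 100 nM with renewal every 3 days. […] Triplicates in at least three passages.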

[2] = target: T1, Estrogen receptor (Homo sapiens, UniProt P03372); experiment: Agonist activity at estrogen receptor alpha in human MCF7:WS8 cells after 18 hrs by dual luciferase reporter assay; assay type: cell-based
T1 sequence (P03372 whole entry): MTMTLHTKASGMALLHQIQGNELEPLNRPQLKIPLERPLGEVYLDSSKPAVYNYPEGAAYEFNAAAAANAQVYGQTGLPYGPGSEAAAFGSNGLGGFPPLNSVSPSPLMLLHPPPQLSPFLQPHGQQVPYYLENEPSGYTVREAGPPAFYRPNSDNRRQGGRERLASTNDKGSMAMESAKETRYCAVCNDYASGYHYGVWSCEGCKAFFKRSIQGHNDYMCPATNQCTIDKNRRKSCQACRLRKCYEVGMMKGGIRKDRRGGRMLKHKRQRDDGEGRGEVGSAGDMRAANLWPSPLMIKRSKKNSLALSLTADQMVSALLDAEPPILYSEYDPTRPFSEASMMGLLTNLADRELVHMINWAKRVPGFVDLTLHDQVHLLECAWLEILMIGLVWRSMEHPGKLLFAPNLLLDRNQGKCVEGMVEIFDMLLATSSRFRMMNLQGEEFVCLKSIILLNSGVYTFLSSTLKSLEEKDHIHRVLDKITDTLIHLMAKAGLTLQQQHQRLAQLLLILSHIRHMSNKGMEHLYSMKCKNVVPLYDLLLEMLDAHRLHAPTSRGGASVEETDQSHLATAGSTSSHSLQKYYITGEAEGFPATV

[3] = Cytotoxicity against human MCF7:WS8 cells at 0.1 to 1 uM after 3 days by MTT assay; assay type: cell-based; details: mcf7:ws8, 72 h
[4] = (§3) Antiproliferative activity against tamoxifen resistant human MCF7:5C cells assessed as inhibition of cell growth at 100 nM after 9 days by MTS assay; assay type: functional; details: 216 h; summary of the method: as §2
[5] = (§4) Antiproliferative activity against tamoxifen resistant human MCF7:5C cells assessed as inhibition of cell growth at 1 nM after 9 days by MTS assay; assay type: functional; details: 216 h; summary of the method: as §2
[6] = tested on: MCF7:5C; experiment: as §1; assay type: functional; summary of the method: as §2
[7] = tested on: MCF7:5C; experiment: as §4; assay type: functional; summary of the method: as §2
[8] = target: T2, Estrogen receptor (Homo sapiens) (UniProt P03372); experiment: Antagonist activity at ERalpha in human MCF7:WS8 cells assessed as E2-induced ERE activation after 18 hrs by luciferase reporter gene assay; assay type: cell-based
T2 sequence (whole entry): T1 sequence (P03372 whole entry)
Summary of the method: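 ERE-luciferase reporter in MCF-7:ws8 cells held in stripped medium 3 days, co-transfected with 3×ERE (Xenopus vitellogenin A2)-firefly luciferase and pRL-TK Renilla plasmids for 6 h. […] Average of three passages.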

[9] = target: T1, Estrogen receptor; experiment: Partial agonist activity at ERalpha in human MCF7:WS8 cells after 18 hrs by luciferase reporter gene assay; assay type: cell-based
Summary of the method: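 MCF-7:ws8 cells kept in stripped medium 3 days, then transiently co-transfected (6 h) with 3×ERE-firefly luciferase and pRL-TK Renilla plasmids. […] EC50 and Emax derived; mean ± s.e.m. from at least three passages.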

[10] = target: T2, Estrogen receptor (Homo sapiens); experiment: Partial agonist activity at biotinylated ERalpha LBD (unknown origin) assessed as increase in SRC3 coactivator recruitment after 1 hr by TR-FRET assay
Summary of the method: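 Biotinylated ERα LBD (1 nM) premixed with streptavidin-terbium (0.25 nM). Fluorescein-labelled SRC3 was titrated with ligand at 20 μM. Incubation ran 1 h at room temperature in the dark. Read-out was TR-FRET: excitation 340 nm, emission 495 and 520 nm, 100-μs delay. Background from parallel wells without LBD was subtracted, and signal was plotted against log SRC3.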

[11] = tested on: T47D:A18; experiment: Antitumor activity against tamoxifen resistant human T47D:A18 cells overexpressing PKC-alpha xenografted into BALB/c athymic mouse assessed as reduction in tumor size at 100 mg/kg administered via oral gavage daily measured upto 2 weeks; assay type: functional, organism-based
Summary of the method: (§5)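 T47D:A18/PKCα xenografts established 12 weeks before dosing. Compound given orally at 100 mg/kg daily for 2 weeks in 0.1% Tween 80/10% PEG400/0.5% CMC, plus drinking water replaced by hydrogel suspension at 0.25 mg/mL. Tumor area (length/2 × width/2 × π) by calipers weekly; uteri excised and weighed at sacrifice (control n = 4, treated n = 6).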

[12] = target: T2, Estrogen receptor (Homo sapiens); experiment: Partial agonist activity at biotinylated ERalpha LBD (unknown origin) assessed as inhibition of E2-induced SRC3 coactivator recruitment after 1 hr by TR-FRET assay
[13] = target: T2, Estrogen receptor (Homo sapiens); experiment: Partial agonist activity at estrogen receptor alpha in human MCF7:WS8 cells at 100 nM after 6 hrs in presence of 100 nM GPR30 inhibitor G15 by luciferase reporter gene assay; assay type: cell-based
[14] = tested on: Mus musculus; experiment: Toxicity in BALB/c athymic mouse xenografted with tamoxifen-resistant human T47D:A18 cells overexpressing PKC-alpha assessed as uterine weight at 100 mg/kg administered via oral gavage daily; assay type: organism-based; details: in vivo; summary of the method: as §5
[15] = tested on: MCF7:5C; experiment: as §3; assay type: functional; summary of the method: as §2

SMILES	inhibition at 0.01 µM [1] [%]	EC50 ([2]; read-out: EC50) [nM]	Activity [3]	inhibition at 0.1 µM [4] [%]	inhibition at 0.001 µM [5] [%]	inhibition [6]	inhibition [7]	also measured
Cc1ccc(C(=O)c2sc3cc(O)ccc3c2-c2ccc(F)cc2)cc1	7.4	717	Non-toxic	110	13.3			
N#Cc1ccc(C(=O)c2sc3cc(O)ccc3c2-c2ccc(F)cc2)cc1		58.7	Non-toxic	64.2	2			
CS(=O)(=O)c1ccc(C(=O)c2sc3cc(O)ccc3c2-c2ccc(F)cc2)cc1		436	Non-toxic	18.9		inactive	inactive	
Oc1ccc2c(-c3ccc(F)cc3)csc2c1								EC50 [2]: Not Active
CN(C)c1ccc(C(=O)c2sc3cc(O)ccc3c2-c2ccc(F)cc2)cc1	15.1	30.6	Non-toxic	111	4.1			
O=C(c1ccc(O)cc1)c1sc2cc(O)ccc2c1-c1ccc(F)cc1	99.8	0.2	Non-toxic	100	95.4			
C#Cc1ccc(C(=O)c2sc3cc(O)ccc3c2-c2ccc(F)cc2)cc1	79.9	5.3	Non-toxic	85.6	31.4			inhibition [8]: Dose-dependent effect; EC50 [9]: 5.3 nM; Activity [10]: Active; Activity [11]: Active; Activity [12]: Active
O=C(c1ccc(F)cc1)c1sc2cc(O)ccc2c1-c1ccc(F)cc1	32.4	18.5	Non-toxic	131			inactive	
Oc1ccc(Oc2sc3cc(O)ccc3c2-c2ccc(F)cc2)cc1 [TTC-352]	104	0.8	Non-toxic	123	50.6			inhibition [8]: Dose-dependent effect; EC50 [9]: 0.8 nM; Activity [10]: Active; Activity [12]: Active; Activity [13]: Active
Oc1ccc2c(-c3ccc(F)cc3)c(Oc3ccc(F)c(F)c3)sc2c1		33.4	Non-toxic	84.6		inactive	inactive	
O=C(c1ccc(C(F)(F)F)cc1)c1sc2cc(O)ccc2c1-c1ccc(F)cc1	15.4	5.2	Non-toxic	88.6			inactive	Activity [11]: Active; Activity [14]: Non-toxic
Cc1ccc(C(=O)c2c(-c3ccc(O)cc3)sc3cc(O)ccc23)cc1	60.2	2.6	Non-toxic	109	11.5			
Oc1ccc2c(-c3ccc(F)cc3)c(Oc3ccc(Cl)cc3)sc2c1		76.1	Non-toxic	30.7		inactive	inactive	inhibition [8]: Dose-dependent effect; EC50 [9]: 76.1 nM
O=C(c1sc2cc(O)ccc2c1-c1ccc(F)cc1)C1CCCCC1	134	1	Non-toxic	147	21.4			
Oc1ccc2cc(-c3ccc(F)cc3)sc2c1								EC50 [2]: Not Active
O=C(c1sc2cc(O)ccc2c1-c1ccc(F)cc1)C1CC1	79.6	13.9	Non-toxic	146			inactive	
O=C(c1ccc(OCCN2CCCCC2)cc1)c1c(-c2ccc(O)cc2)sc2cc(O)ccc12 [RALOXIFENE]			Non-toxic			inactive	inactive	inhibition [15]: inactive
O=C(c1ccc(C(F)(F)F)cc1)c1c(-c2ccc(Cl)cc2)sc2cc(O)ccc12		121	Non-toxic			inactive	inactive	inhibition [15]: inactive
O=C(c1ccc(C(F)(F)F)cc1)c1c(-c2ccc(F)cc2)sc2cc(O)ccc12	69.7	61.5	Non-toxic	108	55.6			
Oc1ccc(Oc2c(-c3ccc(F)cc3)sc3cc(O)ccc23)cc1		6.2	Non-toxic			inactive	inactive	inhibition [15]: inactive
Oc1ccc2c(-c3ccc(F)cc3)c(Oc3ccc(F)cc3)sc2c1		36.8	Non-toxic	86.6		inactive	inactive	
